# Experimental data published in ChEMBL document CHEMBL1139657, “Isothiazoloquinolones containing functionalized aromatic hydrocarbons at the 7-position: synthesis and in vitro activity of a series of potent antibacterial agents with diminished cytotoxicity in human cells” (Bioorg Med Chem Lett, 2006).
# Key:
# Staphylococcus aureus [1] = experiment: Antimicrobial activity against methicillin-resistant Staphylococcus aureus 700699; format: functional
# Outline: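 MIC taken as the lowest compound concentration preventing visible bacterial growth after incubation at 37 °C for 18–24 h.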
# HEp-2 = experiment: Cytotoxicity against human Hep2 laryngeal carcinoma cell line; format: functional
# Escherichia coli = experiment: Antimicrobial activity against Escherichia coli ATCC 25922; format: functional
# Outline: (§1)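 MIC taken as lowest concentration giving no visible bacterial growth after incubation at 37 °C for 18–24 h.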
# Staphylococcus aureus [2] = experiment: Antimicrobial activity against Staphylococcus aureus ATCC 29213; format: functional; outline: as §1
# DNA gyrase = DNA gyrase (Escherichia coli, UniProt P0AES4+P0AES6); experiment: Inhibitory activity against wild type Escherichia coli gyrase; format: protein-complex assay
# [3] = target: DNA topoisomerase 4 subunit A (Staphylococcus aureus, UniProt P0C1U9); experiment: Inhibitory activity against wild type Staphylococcus aureus topoisomerase 4
# DNA topoisomerase 4 subunit A, sequence (P0C1U9 whole entry): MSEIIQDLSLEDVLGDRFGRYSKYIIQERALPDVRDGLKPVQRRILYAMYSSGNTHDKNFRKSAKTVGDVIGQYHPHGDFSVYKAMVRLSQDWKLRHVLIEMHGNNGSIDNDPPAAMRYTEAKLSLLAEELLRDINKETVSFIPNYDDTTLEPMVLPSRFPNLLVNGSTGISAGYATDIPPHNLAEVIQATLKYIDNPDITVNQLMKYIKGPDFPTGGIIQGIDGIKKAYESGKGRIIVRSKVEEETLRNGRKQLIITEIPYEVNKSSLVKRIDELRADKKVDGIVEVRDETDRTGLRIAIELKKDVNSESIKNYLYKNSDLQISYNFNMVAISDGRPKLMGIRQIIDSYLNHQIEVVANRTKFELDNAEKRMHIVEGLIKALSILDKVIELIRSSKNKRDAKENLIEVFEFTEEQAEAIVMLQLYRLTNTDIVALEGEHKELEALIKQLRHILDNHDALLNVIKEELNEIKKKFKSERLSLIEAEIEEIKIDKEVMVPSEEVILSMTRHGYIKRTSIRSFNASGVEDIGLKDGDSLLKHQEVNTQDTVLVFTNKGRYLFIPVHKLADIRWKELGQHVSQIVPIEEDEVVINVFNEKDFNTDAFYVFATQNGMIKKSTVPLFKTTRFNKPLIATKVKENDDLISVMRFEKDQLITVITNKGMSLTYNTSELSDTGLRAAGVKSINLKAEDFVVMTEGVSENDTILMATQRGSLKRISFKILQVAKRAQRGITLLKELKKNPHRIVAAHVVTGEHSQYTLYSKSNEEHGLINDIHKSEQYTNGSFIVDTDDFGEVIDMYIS
# [4] = target: DNA topoisomerase II (Homo sapiens) (UniProt P11388+Q02880); experiment: Inhibitory activity against human topoisomerase 2; format: protein assay
Structure (SMILES),MIC (Staphylococcus aureus [1]),CC50 (HEp-2),MIC (Escherichia coli),MIC (Staphylococcus aureus [2]),IC50 (DNA gyrase),IC50 [3],EC2 [4]
CC(=O)c1cccc(-c2cc3c(cc2F)c(=O)c2c(=O)[nH]sc2n3C2CC2)c1,2 µg/mL,> 100 µM,0.125 µg/mL,0.004 µg/mL,,,
O=c1[nH]sc2c1c(=O)c1cc(F)c(-c3cccc(C4CCCCN4)c3)cc1n2C1CC1 (stereo not given),8 µg/mL,4 µM,0.125 µg/mL,0.06 µg/mL,0.7 µM,2.7 µM,
NC(=O)c1cccc(-c2cc3c(cc2F)c(=O)c2c(=O)[nH]sc2n3C2CC2)c1,2 µg/mL,,0.125 µg/mL,0.008 µg/mL,,,
COc1ccc(-c2cc3c(cc2F)c(=O)c2c(=O)[nH]sc2n3C2CC2)cc1,2 µg/mL,91 µM,0.125 µg/mL,0.015 µg/mL,,,
N#Cc1cccc(-c2cc3c(cc2F)c(=O)c2c(=O)[nH]sc2n3C2CC2)c1,0.125 µg/mL,> 100 µM,0.03 µg/mL,0.001 µg/mL,,,
O=c1[nH]sc2c1c(=O)c1cc(F)c(-c3cccc(O)c3)cc1n2C1CC1,0.25 µg/mL,> 100 µM,0.06 µg/mL,0.004 µg/mL,0.2 µM,1.6 µM,
COc1c(N2C[C@@H]3CCCN[C@@H]3C2)c(F)cc2c(=O)c(C(=O)O)cn(C3CC3)c12 [MOXIFLOXACIN],2 µg/mL,> 100 µM,0.015 µg/mL,0.06 µg/mL,,,
CN(C)c1cccc(-c2cc3c(cc2F)c(=O)c2c(=O)[nH]sc2n3C2CC2)c1,32 µg/mL,> 100 µM,2 µg/mL,0.06 µg/mL,,,
Nc1cccc(-c2cc3c(cc2F)c(=O)c2c(=O)[nH]sc2n3C2CC2)c1,8 µg/mL,> 100 µM,0.004 µg/mL,0.008 µg/mL,3.1 µM,10 µM,
O=c1[nH]sc2c1c(=O)c1cc(F)c(-c3cccc(CO)c3)cc1n2C1CC1,2 µg/mL,,0.125 µg/mL,0.008 µg/mL,0.5 µM,8.2 µM,
Nc1ccc(-c2cc3c(cc2F)c(=O)c2c(=O)[nH]sc2n3C2CC2)cc1,0.5 µg/mL,34 µM,0.06 µg/mL,0.004 µg/mL,0.3 µM,12 µM,
NCc1cccc(-c2cc3c(cc2F)c(=O)c2c(=O)[nH]sc2n3C2CC2)c1,2 µg/mL,8 µM,0.015 µg/mL,0.015 µg/mL,0.1 µM,0.2 µM,
N#Cc1ccccc1-c1cc2c(cc1F)c(=O)c1c(=O)[nH]sc1n2C1CC1,> 64 µg/mL,> 85 µM,2 µg/mL,0.125 µg/mL,,,
N#CCc1ccc(-c2cc3c(cc2F)c(=O)c2c(=O)[nH]sc2n3C2CC2)cc1,0.5 µg/mL,84 µM,0.02 µg/mL,0.002 µg/mL,,,
O=c1[nH]sc2c1c(=O)c1cc(F)c(-c3ccc(F)cc3)cc1n2C1CC1,32 µg/mL,> 100 µM,0.25 µg/mL,0.03 µg/mL,,,
Cc1ccc(-c2cc3c(cc2F)c(=O)c2c(=O)[nH]sc2n3C2CC2)cc1N,2 µg/mL,18 µM,0.125 µg/mL,0.008 µg/mL,,,
Cc1cc(-c2cc3c(cc2F)c(=O)c2c(=O)[nH]sc2n3C2CC2)cc(C)c1O,2 µg/mL,,0.125 µg/mL,0.001 µg/mL,,,
O=c1[nH]sc2c1c(=O)c1cc(F)c(N3CCNCC3)cc1n2C1CC1,4 µg/mL,7 µM,0.004 µg/mL,0.05 µg/mL,0.1 µM,0.5 µM,20 µM
NCC(=O)Nc1ccc(-c2cc3c(cc2F)c(=O)c2c(=O)[nH]sc2n3C2CC2)cc1,64 µg/mL,> 75 µM,1 µg/mL,0.25 µg/mL,,,

Structure (SMILES),MIC (Staphylococcus aureus [1]),CC50 (HEp-2),MIC (Escherichia coli),MIC (Staphylococcus aureus [2]),IC50 (DNA gyrase),IC50 [3],EC2 [4]
Nc1ccccc1-c1cc2c(cc1F)c(=O)c1c(=O)[nH]sc1n2C1CC1,64 µg/mL,46 µM,0.125 µg/mL,0.03 µg/mL,,,
O=c1[nH]sc2c1c(=O)c1cc(F)c(-c3ccc(C4CCCCN4)cc3)cc1n2C1CC1 (stereo not given),4 µg/mL,4 µM,0.25 µg/mL,0.125 µg/mL,1 µM,2.6 µM,
CO/N=C1\CN(c2nc3c(cc2F)c(=O)c(C(=O)O)cn3C2CC2)CC1CN (stereo not given) [GEMIFLOXACIN],2 µg/mL,46 µM,0.015 µg/mL,0.03 µg/mL,0.5 µM,0.3 µM,
COc1cc(-c2cc3c(cc2F)c(=O)c2c(=O)[nH]sc2n3C2CC2)ccc1O,0.125 µg/mL,4 µM,0.06 µg/mL,0.001 µg/mL,,,
COc1ccccc1-c1cc2c(cc1F)c(=O)c1c(=O)[nH]sc1n2C1CC1,32 µg/mL,> 84 µM,2 µg/mL,0.125 µg/mL,,,
CC(=O)Nc1cccc(-c2cc3c(cc2F)c(=O)c2c(=O)[nH]sc2n3C2CC2)c1,64 µg/mL,,0.125 µg/mL,0.004 µg/mL,,,
O=c1[nH]sc2c1c(=O)c1cc(F)c(-c3cccc(F)c3)cc1n2C1CC1,1 µg/mL,96 µM,0.125 µg/mL,0.004 µg/mL,1 µM,7.2 µM,> 150 µM
N#Cc1ccc(-c2cc3c(cc2F)c(=O)c2c(=O)[nH]sc2n3C2CC2)cc1,16 µg/mL,> 100 µM,1 µg/mL,0.03 µg/mL,,,
COc1cccc(-c2cc3c(cc2F)c(=O)c2c(=O)[nH]sc2n3C2CC2)c1,2 µg/mL,26 µM,0.125 µg/mL,0.004 µg/mL,,,
O=C(O)c1cn(C2CC2)c2cc(N3CCNCC3)c(F)cc2c1=O [CIPROFLOXACIN],32 µg/mL,> 100 µM,,0.25 µg/mL,,,
O=c1[nH]sc2c1c(=O)c1cc(F)c(-c3ccccc3)cc1n2C1CC1,16 µg/mL,> 100 µM,0.06 µg/mL,0.004 µg/mL,,,
NCCc1ccc(-c2cc3c(cc2F)c(=O)c2c(=O)[nH]sc2n3C2CC2)cc1,> 64 µg/mL,11 µM,0.06 µg/mL,0.02 µg/mL,,,
Nc1cc(-c2cc3c(cc2F)c(=O)c2c(=O)[nH]sc2n3C2CC2)ccc1F,0.5 µg/mL,28 µM,0.125 µg/mL,0.008 µg/mL,0.3 µM,10 µM,
O=c1[nH]sc2c1c(=O)c1cc(F)c(-c3ccc(O)cc3)cc1n2C1CC1,0.125 µg/mL,8 µM,0.03 µg/mL,0.004 µg/mL,0.8 µM,25 µM,15 µM
O=c1[nH]sc2c1c(=O)c1cc(F)c(-c3ccc(CO)cc3)cc1n2C1CC1,4 µg/mL,25 µM,0.06 µg/mL,0.004 µg/mL,0.9 µM,41 µM,
CN(C)c1ccc(-c2cc3c(cc2F)c(=O)c2c(=O)[nH]sc2n3C2CC2)cc1,4 µg/mL,51 µM,0.5 µg/mL,0.001 µg/mL,,,
O=c1[nH]sc2c1c(=O)c1cc(F)c(-c3ccccc3F)cc1n2C1CC1,8 µg/mL,> 100 µM,0.125 µg/mL,0.015 µg/mL,,,
COc1c(N2CCNC(C)C2)c(F)cc2c(=O)c(C(=O)O)cn(C3CC3)c12 (stereo not given) [GATIFLOXACIN],8 µg/mL,67 µM,0.015 µg/mL,0.125 µg/mL,0.5 µM,1.2 µM,
NCc1ccc(-c2cc3c(cc2F)c(=O)c2c(=O)[nH]sc2n3C2CC2)cc1,8 µg/mL,4 µM,0.015 µg/mL,0.03 µg/mL,0.1 µM,1.5 µM,
